ChEMBL document CHEMBL1122394, “Synthesis of potential anticancer agents. Pyrido[4,3-b][1,4]oxazines and pyrido[4,3-b][1,4]thiazines” (J Med Chem, 1983)

Tests used:
L1210 [1] = assay: Concentration that causes a mitotic index (fraction of cells in mitosis divided by total cells) of 0.5 for cultured lymphoid leukemia L1210 cells after exposure of 12 hr; format: functional, Mus musculus
Method in brief: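 Cultured lymphoid leukemia L1210 cells exposed to agent for 12 h. Mitotic index is the fraction of cells in mitosis over total cells. The value is the agent concentration giving a mitotic index of 0.5.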

L1210 [2] = assay: Antiproliferative activity against lymphoid leukemia L1210 cells after 48 hr exposure.; format: functional; details: Mus musculus, L1210, 48 h; read-out: ID50 (the source's name)
Mus musculus [3] = assay: Increase in life span of mice with lymphocytic leukemia P388 10E6 tumor cell implant (intraperitoneally) at the highest nontoxic dose of 300 mg/kg tested; format: functional; details: P388, ip, route intraperitoneal
Method in brief: (§1)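 Mice bore P388 lymphocytic leukemia. The value is the increase in life span at the highest nontoxic dose tested, with toxicity judged by weight change.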

Mus musculus [4] = assay: Increase in life span of mice with lymphocytic leukemia P388 10E6 tumor cell implant (intraperitoneally) at the highest nontoxic dose of 100 mg/kg tested; format: functional; details: P388, ip, route intraperitoneal; method in brief: as §1
Mus musculus [5] = assay: Increase in life span of mice with lymphocytic leukemia P388 10E6 tumor cell implant (intraperitoneally) at the highest nontoxic dose of 200 mg/kg tested; format: functional; details: P388, ip, route intraperitoneal; method in brief: as §1
Mus musculus [6] = assay: Compound tested for weight change in mice at a dose of 400 mg/kg; Toxic; format: toxicity, organism-based; parameters: dose 400 mg/kg; details: in vivo
Mus musculus [7] = assay: Compound tested for weight change in mice at a dose of 200 mg/kg; Toxic; format: toxicity, organism-based; parameters: dose 200 mg/kg; details: in vivo
Mus musculus [8] = assay: Increase in life span of mice with lymphocytic leukemia P388 10E6 tumor cell implant (intraperitoneally) at the highest nontoxic dose of 150 mg/kg tested; format: functional; details: P388, ip, route intraperitoneal; method in brief: as §1
Mus musculus [9] = assay: Increase in life span of mice with lymphocytic leukemia P388 10E6 tumor cell implant (intraperitoneally) at the highest nontoxic dose of 75 mg/kg tested; format: functional; details: P388, ip, route intraperitoneal; method in brief: as §1

| SMILES | MI0.5 (L1210 [1]) | IC50 (L1210 [2]) | ILS at 300 mg/kg (Mus musculus [3]) | also measured |
| --- | --- | --- | --- | --- |
| CCOC(=O)Nc1cc2c(c(N)n1)N=C(c1ccc3ccccc3c1)CS2 | 3 µM | 0.58 µM | 5% |  |
| CCOC(=O)Nc1cc2c(c(N)n1)N=C(c1ccccc1)C(C)O2 (stereo not given) | 0.49 µM | 0.11 µM |  | ILS at 100 mg/kg (Mus musculus [4]): 49% |
| CCOC(=O)Nc1cc2oc(=O)c(-c3ccccc3)nc2c(N)n1 |  | 3 µM | 0% |  |
| CCOC(=O)Nc1cc2c(c(N)n1)N=C(c1ccccc1)CO2 | 0.56 µM | 0.225 µM |  | ILS at 100 mg/kg (Mus musculus [4]): 44%; ILS at 200 mg/kg (Mus musculus [5]): 80%; Toxicity (Mus musculus [6]): Toxic |
| CCOC(=O)Nc1cc2c(c(N)n1)N=C(c1cccc(OC)c1)CO2 | 0.1 µM | 0.052 µM |  |  |
| CCOC(=O)Nc1cc2c(c(NC(=O)CBr)n1)N=C(c1ccccc1)CO2 | 11 µM | 2.2 µM |  |  |
| CCOC(=O)Nc1cc2c(c(/N=C/N(C)C)n1)N=C(c1ccccc1)CO2 | 0.78 µM | 0.31 µM |  | ILS at 100 mg/kg (Mus musculus [4]): 1%; Toxicity (Mus musculus [7]): Toxic |
| CCOC(=O)Nc1cc2c(c(N)n1)N=C(c1cc(OC)c(OC)c(OC)c1)CO2 |  | > 3 µM | 0% |  |
| CCOC(=O)Nc1cc2c(c(N)n1)N=C(c1ccc([N+](=O)[O-])cc1)CO2 |  | > 3 µM | 0% |  |
| CCOC(=O)Nc1cc2c(c(N)n1)N=C(c1cc(OC)cc(OC)c1)C(C)O2 (stereo not given) | 2.9 µM | 1.25 µM |  |  |
| CCOC(=O)Nc1cc2c(c(N)n1)N=C(c1ccccc1)C(C)S2 (stereo not given) | 9.6 µM | 1.6 µM |  | ILS at 150 mg/kg (Mus musculus [8]): 10% |
| CCOC(=O)Nc1cc2c(c(N)n1)N=C(c1ccccc1)C(c1ccccc1)O2 (stereo not given) | 3 µM | 0.88 µM |  | ILS at 200 mg/kg (Mus musculus [5]): 2% |
| CCOC(=O)Nc1cc2c(c(N)n1)N=C(c1ccc(OC)cc1)CS2 | 4.9 µM | 0.34 µM | 3% |  |
| CCOC(=O)Nc1cc2c(c(N)n1)N=C(c1ccc(Cl)cc1)CO2 |  | > 3 µM | 0% |  |
| CCOC(=O)Nc1cc2c(c(N)n1)N=C(c1ccccc1)CS2 | >10 µM | 6.1 µM | 0% |  |
| CCOC(=O)Nc1cc2c(c(N)n1)N=C(c1ccccc1)C(C)(C)S2 |  | > 10 µM |  |  |
| CCOC(=O)Nc1cc2c(c(N)n1)N=C(c1cccc(OC)c1)CS2 | 2 µM | 0.53 µM |  | ILS at 75 mg/kg (Mus musculus [9]): 3% |
